Active and inactive are the calls of the source. No cut-off for these calls is given here. Square brackets hold non-standard residues; d marks the D form. Peptide text beside a SMILES is read from it. dPhe(4-guanidino) = N=C(N)Nc1ccc(C[C@@H](N)C(=O)O)cc1; Phe(4-guanidino) = N=C(N)Nc1ccc(C[C@H](N)C(=O)O)cc1
Experiments:
Type in all cases: cell-based
[1] = target: T1, Mas-related G-protein coupled receptor member X1 (Rattus norvegicus, UniProt Q8R4G1); experiment: Agonist activity at rat MrgX1 transfected in HEK293 cells by FLIPR assay
T1 sequence (Q8R4G1 whole entry): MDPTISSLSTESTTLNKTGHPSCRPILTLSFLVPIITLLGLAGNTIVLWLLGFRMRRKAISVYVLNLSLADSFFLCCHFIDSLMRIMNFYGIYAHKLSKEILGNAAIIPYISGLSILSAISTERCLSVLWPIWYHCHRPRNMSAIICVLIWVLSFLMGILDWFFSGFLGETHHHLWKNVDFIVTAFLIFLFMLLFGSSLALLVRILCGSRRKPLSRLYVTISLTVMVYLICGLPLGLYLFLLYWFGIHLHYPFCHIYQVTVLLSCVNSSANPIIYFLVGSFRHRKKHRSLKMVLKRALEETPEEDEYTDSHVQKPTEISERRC
Procedure, shortened: (§1)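 Rodent Mrg receptors were transiently transfected into HEK293 or KNRK cells, which were plated at 25,000 cells/well and imaged 2 days later. Cells were loaded with 2 μM Fluo 4AM and 1% Trypan Red in HBSS for 50 min at 37°C, then held 10 min at room temperature.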

[2] = target: T2, Mas-related G-protein coupled receptor member X1 (Homo sapiens, UniProt Q96LB2); experiment: Agonist activity at human MrgX1 transfected in HEK293 cells by FLIPR assay
T2 sequence (Q96LB2 whole entry): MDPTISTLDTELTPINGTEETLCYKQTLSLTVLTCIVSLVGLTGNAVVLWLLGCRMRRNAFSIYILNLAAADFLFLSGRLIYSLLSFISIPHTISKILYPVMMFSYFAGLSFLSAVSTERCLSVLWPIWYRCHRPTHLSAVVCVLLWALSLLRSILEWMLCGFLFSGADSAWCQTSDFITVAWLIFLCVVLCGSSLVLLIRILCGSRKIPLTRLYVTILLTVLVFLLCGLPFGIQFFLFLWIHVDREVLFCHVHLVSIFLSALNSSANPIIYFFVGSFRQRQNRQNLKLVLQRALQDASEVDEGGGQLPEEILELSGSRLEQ
Procedure, shortened: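 Human MrgX1 stably expressed in HEK293 cells, plated at 25,000 cells/well 2 days before imaging. Cells loaded with 2 μM Fluo 4AM plus 1% Trypan Red in HBSS for 50 min at 37°C, then equilibrated 10 min at room temperature. Serial dilutions in HBSS added alongside BAM 8-22 (positive) and HBSS (negative) controls.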

[3] = target: T3, Mas-related G-protein coupled receptor member X1 (Mus musculus, UniProt Q8CIP3); experiment: Agonist activity at mouse MrgC11 transfected in HEK293 cells by FLIPR assay; procedure, shortened: as §1
T3 sequence (Q8CIP3 whole entry): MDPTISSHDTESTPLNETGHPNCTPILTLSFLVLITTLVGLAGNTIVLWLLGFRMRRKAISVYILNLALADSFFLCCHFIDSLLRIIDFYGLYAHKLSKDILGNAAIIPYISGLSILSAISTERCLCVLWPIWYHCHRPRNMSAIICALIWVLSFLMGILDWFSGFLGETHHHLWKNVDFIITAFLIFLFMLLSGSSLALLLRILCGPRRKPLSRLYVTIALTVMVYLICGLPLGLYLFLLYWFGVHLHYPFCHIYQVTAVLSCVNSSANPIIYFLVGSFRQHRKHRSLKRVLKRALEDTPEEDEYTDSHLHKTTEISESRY

[4] = target: T2, Mas-related G-protein coupled receptor member X1; experiment: Antagonist activity at human MrgX1 transfected in HEK293 cells at 200 uM by FLIPR assay

Structure (SMILES) | EC50 [1] [µM] | EC50 [2] [µM] | EC50 [3] [µM] | Activity [4]
COc1ccc(-c2ccc(C(=O)Nc3cccc(Cn4ncc(N5CCNCC5)cc4=O)c3C)cc2)cn1 | > 2 | 0.0251 | > 2 | –
N=C(N)N[C@@H]1CN[C@H](C(=O)N[C@@H](Cc2ccccc2)C(N)=O)C1 | > 100 | > 100 | 7.94 | –
N=C(N)N1CCC(C(N)C(=O)N[C@@H](Cc2ccccc2)C(N)=O)CC1 (some centres undefined) | 3.98 | > 100 | 0.794 | –

Second part, the molecule after the results:

EC50 [1] [µM] | EC50 [2] [µM] | EC50 [3] [µM] | Activity [4] | Structure (SMILES)
> 100 | > 100 | 0.501 | – | N=C(N)NC[C@@H]1CN[C@H](C(=O)N[C@@H](Cc2ccccc2)C(N)=O)C1
50.1 | > 100 | 15.8 | – | N=C(N)Nc1ccc(C[C@H](N)C(=O)N[C@@H](Cc2ccccc2)C(N)=O)cc1 (H-[Phe(4-guanidino)]-Phe-NH2)
0.631 | > 100 | 1.26 | inactive | N=C(N)Nc1ccc(C[C@@H](N)C(=O)N[C@@H](Cc2ccccc2)C(N)=O)cc1 (H-[dPhe(4-guanidino)]-Phe-NH2)

— ChEMBL document CHEMBL3351571, “Peptidomimetics of Arg-Phe-NH2 as small molecule agonists of Mas-related gene C (MrgC) receptors” (Bioorg Med Chem, 2014)
